Screening results: PubChem, Broad Institute
In the library only some 4% were active in any assay of this set; here they are far more common.
SIRT5 inh – sirtuin-5 (human) deacylase inhibition; hit rate 1.1% among 330,000; Purified SirT5, succinyl-peptide AMC, trypsin-coupled fluorescence; AID 652115; Q9NXA8; inhibition, % at 15 µM; in the data active = inhibition above about 15%
E-selectin induc – E-selectin induction on HUVECs; HUVEC E-selectin immunofluorescence imaging; normalized: neutral wells 0, TNF-alpha wells 100; activation, % at 7.58 µM; hit rate 0.37% among 260,000; AID 686992;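 active = mean E-selectin-positive cell signal at least 10% of the positive control, reached in at least 60% of replicates, without over 20% cell loss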
Target sequence (P16581 whole entry, looked up): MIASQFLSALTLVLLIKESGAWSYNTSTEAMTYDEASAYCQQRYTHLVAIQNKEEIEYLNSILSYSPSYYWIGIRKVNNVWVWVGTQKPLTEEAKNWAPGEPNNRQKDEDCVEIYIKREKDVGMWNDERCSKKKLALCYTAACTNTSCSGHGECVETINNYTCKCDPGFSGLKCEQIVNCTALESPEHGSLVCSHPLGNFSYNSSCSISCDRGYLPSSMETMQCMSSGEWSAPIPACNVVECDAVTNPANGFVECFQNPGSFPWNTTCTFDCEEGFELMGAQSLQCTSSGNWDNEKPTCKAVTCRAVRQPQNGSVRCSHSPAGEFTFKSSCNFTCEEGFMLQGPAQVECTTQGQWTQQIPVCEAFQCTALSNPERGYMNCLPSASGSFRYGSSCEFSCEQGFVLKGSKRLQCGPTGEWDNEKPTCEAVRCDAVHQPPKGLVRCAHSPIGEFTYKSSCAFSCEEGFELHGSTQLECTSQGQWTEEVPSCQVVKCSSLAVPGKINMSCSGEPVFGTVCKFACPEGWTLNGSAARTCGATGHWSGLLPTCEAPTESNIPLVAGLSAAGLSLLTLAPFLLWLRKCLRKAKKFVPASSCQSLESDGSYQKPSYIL
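Assay system: HUVEC, human umbilical vein endothelial cells / Amount: 3,000 HUVEC/well / Controls: TNF-alpha positive control, DMSO neutral control / Compound dosing: single concentration / Medium: EGM-2 over gelatin coat / Evaluation: percent E-selectin-positive cells / Signal: immunofluorescence imaging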
FN deposit inh – fibronectin deposition inhibition | AID 743247 | hit rate 0.086% among 350,000 | AH1F fibroblasts, Alexa488-fibronectin deposition fluorescence, overnight | inhibition, % at 12.6 µM;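 active = mean inhibition across replicates of 30% or more, regardless of how many single replicates reach that level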;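 note: positive control wells lacked labelled fibronectin entirely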
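Measured by – fluorescence 485/525 nm · System – AH1F fibroblast monolayer, labelled fibronectin deposition · Amount – 10000 cells per well · Buffer or medium – serum-reduced DMEM (2% serum) · Doses – single dose, pinned · Also added – fluorescent fibronectin at 24 nM final · Schedule – 1 h cell attachment, overnight exposure to compound and label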
FGF22 binding – shifts melting point of recombinant human FGF22 | AID 651658 | recombinant FGF22 thermal shift, SYPRO orange fluorescence; percent of sucrose octasulfate shift, DMSO zero | activity (Tm shift, normalised), % at 9.99 µM | Q9HCT0 | hit rate 1.5% among 340,000;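 active = mean Tm shift, scaled 0 neutral to 100 positive control, at about 1.3% or above, every replicate too, limit read from the data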
C2C12 statin – suppression of simvastatin myotoxicity. rescue of ATP level, % at 7.49 µM. hit rate 0.78% among 330,000. C2C12 myotubes + simvastatin, ATP luminescence, 48 h; scaled: DMSO 0, geranylgeraniol control 100. AID 602340;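 active = mean ATP rescue above about 67%, or every replicate alone reaching that limit, limit read from the data, passing the limit was not always enough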;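 note: myotubes were challenged with 10 µM simvastatin during compound exposure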
Ecoli rRNA inh – inhibits bacterial ribosomal RNA function over humanized ribosomes; E. coli WT GFP vs humanized-ribosome RFP mutants, fluorescence, 24 h; stronger effect = lower value; DMSO median 0, no signal -100; GFP signal change (wild-type ribosome), % (concentration not given with the values); hit rate 1.6% among 350,000; AID 720706;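 active = significant combined selectivity score with lowered wild-type GFP, culture density cut under 30%, mutant RFP and density less affected; inactive = any of these conditions unmet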
Active calls of the source: *; . = no result given.

SMILES | SIRT5 inh | E-selectin induc | FN deposit inh | FGF22 binding | C2C12 statin | Ecoli rRNA inh
CSc1ccccc1NC(=O)CSc1n[nH]c(C)c1[N+](=O)[O-] | -4 | 3 | 0 | 0 | 8 | -30*
COCCn1c(SCc2ccc(F)cc2)nc2ccccc2c1=O | -6 | . | -3 | 0 | -3 | -26
C[C@@H](NC(=O)C[C@@H]1CC[C@H]2[C@@H](COC[C@@H](O)CN2C(=O)Nc2ccccc2)O1)c1ccccc1 | 3 | 0 | -8 | -1 | -12 | -1
COc1ccc(N2CS(=O)CC2=O)cc1 (centres undefined) | 1 | . | 9 | 43* | 5 | 7
COc1ccccc1OCCNC(=O)c1ccccc1C | . | . | -11 | . | 5 | .
CO[C@@H]1CN(C)C(=O)c2ccc(NC(=O)c3cc(C)on3)cc2OC[C@@H](C)N(CC2CC2)C[C@H]1C | -1 | 0 | -7 | 0 | . | 2
COC(=O)C1=C(N)N(c2ccccc2C(F)(F)F)C2=C(C(=O)CCC2)C1c1ccc2c(c1)OCO2 (centres undefined) | . | . | . | . | 93* | .
COC(=O)c1sccc1NC(=S)N(C)C1CCCCC1 | -5 | 0 | -5 | 0 | -24 | -26*
CNC[C@H]1Oc2ccc(N(C)C)cc2CC(=O)N([C@H](C)CO)C[C@@H]1C | 1 | 0 | -7 | 0 | 28 | 1
Cc1ccc(CN2CCN(Cc3cccc(OCCO)c3)CC2CCO)o1 (centres undefined) | 0 | . | 7 | 44* | . | 2
O=[N+]([O-])c1cc(CN2CCN(c3cccc(C(F)(F)F)c3)CC2)c2cccnc2c1O | -3 | . | 0 | 43* | . | -24
Cc1cccc(N=C2NC(=O)/C(=C/c3cccn3C)S2)c1C | 1 | 2 | -10 | 0 | 21 | -26*
COc1cccc(/C=C2\CCc3ccccc3C2=O)c1 | -1 | 0 | 2 | 0 | -1 | -20
FC(F)(F)c1ccnc(Sc2n[nH]c(C(F)(F)F)n2)c1 | -1 | . | -2 | 0 | -8 | -25*
Cc1c(C)c2ccc(OCC(=O)NC(Cc3ccc(Cl)cc3)C(=O)O)cc2oc1=O (centres undefined) | -11 | . | . | 0 | 0 | 2
c1ccc(-c2ccc(C3[C@H]4CNC[C@@H]3N4Cc3ccccn3)cc2)cc1 (some centres undefined) | 8 | 0 | -8 | . | . | 8
Cc1noc(C)c1NC(=O)N[C@H]1CC[C@H](CC(=O)Nc2ccc(-c3ccccc3)cc2)O[C@H]1CO | 7 | 0 | -12 | 0 | 10 | -6
CCn1c(-c2cc(-c3ccc(C)cc3)nc3ccccc23)n[nH]c1=S | 3 | 0 | -17 | 0 | 7 | -29
CCCOC(=O)c1ccc(NC(=O)c2ccccc2[N+](=O)[O-])cc1 | -2 | . | -2 | 43* | . | -24
COc1ccc(OC)c(NC(=O)Nc2c(O)ccc3ccccc23)c1 | -4 | 0 | -1 | 0 | 6 | -27*
C[C@H](CO)N1C[C@H](C)[C@@H](CN(C)Cc2cccnc2)Oc2cc(C#CC3CCCC3)ccc2S1(=O)=O | 15* | 1 | -29 | 0 | -111 | -13
C[C@@H]1CN([C@@H](C)CO)C(=O)Cc2cc(NC(=O)Nc3ccccc3)ccc2O[C@H]1CN(C)S(=O)(=O)c1ccc(F)cc1 | 18* | 0 | . | 0 | 39 | -4
CN(C)CCCNC(=O)/C(=C\c1ccc(-c2cccc([N+](=O)[O-])c2)o1)NC(=O)c1ccccc1 | 0 | . | 9 | 0 | . | 12
O=C(NC(=S)Nc1nc(-c2cccc([N+](=O)[O-])c2)cs1)c1ccccc1Cl | -3 | 0 | -2 | 1 | . | -19*
COc1ccccc1CN(C)C[C@@H]1OCc2cn(nn2)CCCC(=O)N([C@@H](C)CO)C[C@H]1C | . | 0 | 2 | . | -1 | -2
COc1ccc(-c2ccc3c(c2)[C@H]2[C@H](CCN2C(=O)CN2CCOCC2)[C@@H](CO)N3)cc1 | -2 | 0 | -17 | 0 | 21 | 4
Cc1ccc(N=c2c([N+](=O)[O-])nn(-c3ccccc3)n2O)c(C)c1 | -3 | . | . | 0 | 20 | -25*
CNC(=O)c1c(NC(=O)CS(=O)(=O)c2ccccc2)sc(C)c1C | -1 | . | -5 | 0 | . | 0
